According to ChEMBL document CHEMBL4706562, “Design, synthesis and evaluation of covalent inhibitors of DprE1 as antitubercular agents” (Eur J Med Chem, 2020):
In brackets after ≈: the same amount, converted by molar mass. Activity calls are given as the source filed them. No cut-off for these calls is given here.

What was measured:
[1] = target: T1, Decaprenylphosphoryl-beta-D-ribose oxidase (Mycobacterium tuberculosis (strain ATCC 25618 / H37Rv), UniProt P9WJF1); test: Inhibition of Mycobacterium tuberculosis DprE1 expressed in Escherichia coli BL21 (DE3) cells assessed as formation of resorufin using FPR as substrate by Amplex Red hydrogen/peroxidase coupled assay
T1 sequence (P9WJF1 whole entry): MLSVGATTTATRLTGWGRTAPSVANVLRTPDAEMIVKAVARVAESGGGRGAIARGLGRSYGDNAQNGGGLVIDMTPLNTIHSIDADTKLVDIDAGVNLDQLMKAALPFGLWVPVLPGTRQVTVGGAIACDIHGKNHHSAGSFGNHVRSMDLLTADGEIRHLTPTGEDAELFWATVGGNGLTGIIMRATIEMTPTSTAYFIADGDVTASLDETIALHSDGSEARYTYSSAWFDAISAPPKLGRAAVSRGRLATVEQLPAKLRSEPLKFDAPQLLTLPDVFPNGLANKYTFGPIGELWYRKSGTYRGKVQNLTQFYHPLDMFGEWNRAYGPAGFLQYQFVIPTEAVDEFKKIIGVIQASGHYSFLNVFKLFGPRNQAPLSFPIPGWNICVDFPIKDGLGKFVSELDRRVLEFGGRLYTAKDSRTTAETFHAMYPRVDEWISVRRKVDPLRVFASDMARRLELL

[2] = system: Mycobacterium tuberculosis; test: Antimycobacterial activity against Mycobacterium tuberculosis H37Rv ATCC 25618 assessed as inhibition of visible bacterial growth by MABA assay; assay type: functional
Method in brief: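 Inoculum adjusted to 1.0 McFarland, diluted 1:20 in Middlebrook 7H9 with 10% OADC and 0.2% glycerol. Compounds taken from 1.0 mg/mL DMSO stocks and serially diluted two-fold. Microplate alamar blue read-out: blue to pink marks growth, colours recorded after 24 h. MIC taken as the lowest concentration giving no colour change. PBTZ169 served as positive control.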

[3] = target: T2, Decaprenylphosphoryl-beta-D-ribose oxidase (Mycobacterium tuberculosis (strain ATCC 25618 / H37Rv)) (UniProt P9WJF1); test: Inhibition of Mycobacterium tuberculosis H37Rv DprE1 assessed as increase in trehalose dimycolates at 100 x MIC incubated for 24 hrs using [14C]acetate by TLC based metabolic labelling assay relative to control
T2 sequence (whole entry): T1 sequence (P9WJF1 whole entry)
Method in brief: (§1)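 M. tuberculosis H37Rv cultures labelled with [14C]acetate for 24 h. […] Lipids extracted and resolved by TLC, with TDM/TMM compared to untreated control cells. BTZ043 and PBTZ169 served as control inhibitors.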

[4] = target: T2, Decaprenylphosphoryl-beta-D-ribose oxidase (Mycobacterium tuberculosis (strain ATCC 25618 / H37Rv)); test: Inhibition of Mycobacterium tuberculosis H37Rv DprE1 assessed as increase in trehalose monomycolates at 100 x MIC incubated for 24 hrs using [14C]acetate by TLC based metabolic labelling assay relative to control; method in brief: as §1
[5] = Half life of the compound in PBS assessed as parent compound remaining by HPLC analysis; assay type: physicochemical
[6] = Reactivity of compound towards methyl thioglycolate in PBS measured after 48 hrs by LC/MS/MS; assay type: physicochemical; settings: buffer
Method in brief: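 Test compound and methyl thioglycolate co-incubated at 37 °C in 50 mM PBS, pH 7.4. The reaction was followed by TLC, and aliquots were injected into LC-MS/MS at set intervals over 48 h. Electrospray positive-ion mass spectra detected MT adducts, and half-life was determined.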

[7] = target: T2, Decaprenylphosphoryl-beta-D-ribose oxidase (Mycobacterium tuberculosis (strain ATCC 25618 / H37Rv)); test: Inhibition of Mycobacterium tuberculosis H37Rv DprE1 assessed as increase in trehalose dimycolates at 10 x MIC preincubated for 24 hrs using [14C]acetate by TLC based metabolic labelling assay relative to control; method in brief: as §1
[8] = target: T2, Decaprenylphosphoryl-beta-D-ribose oxidase (Mycobacterium tuberculosis (strain ATCC 25618 / H37Rv)); test: Inhibition of Mycobacterium tuberculosis H37Rv DprE1 assessed as increase in trehalose monomycolates at 10 x MIC preincubated for 24 hrs using [14C]acetate by TLC based metabolic labelling assay relative to control; method in brief: as §1
[9] = target: T2, Decaprenylphosphoryl-beta-D-ribose oxidase (Mycobacterium tuberculosis (strain ATCC 25618 / H37Rv)); test: Inhibition of Mycobacterium tuberculosis DprE1 expressed in Escherichia coli BL21 (DE3) cells assessed as formation of resorufin using FPR as substrate at 20 uM by Amplex Red hydrogen/peroxidase coupled assay; set-up: scale not given: the % may be the effect or the level left
[10] = target: T2, Decaprenylphosphoryl-beta-D-ribose oxidase (Mycobacterium tuberculosis (strain ATCC 25618 / H37Rv)); test: Binding affinity to trypsin digested Mycobacterium tuberculosis DprE1 protein assessed as Cys387 adduct formation with 387-CVDFP-391 sequence at 300 uM by measuring retention time by LC/MS analysis
[11] = target: T2, Decaprenylphosphoryl-beta-D-ribose oxidase (Mycobacterium tuberculosis (strain ATCC 25618 / H37Rv)); test: Covalent binding affinity to Mycobacterium tuberculosis DprE1 assessed as adduct formation by measuring 490 Da shift increase in molecular weight at 100 uM by Mass spectrometry analysis
[12] = target: T2, Decaprenylphosphoryl-beta-D-ribose oxidase (Mycobacterium tuberculosis (strain ATCC 25618 / H37Rv)); test: Covalent binding affinity to Mycobacterium tuberculosis DprE1 assessed as adduct formation by measuring 460 Da shift increase in molecular weight at 100 uM by Mass spectrometry analysis
[13] = target: T2, Decaprenylphosphoryl-beta-D-ribose oxidase (Mycobacterium tuberculosis (strain ATCC 25618 / H37Rv)); test: Binding affinity to trypsin digested Mycobacterium tuberculosis DprE1 protein assessed as Cys387 adduct formation with 385-NICVDFPIL-393 sequence at 300 uM by measuring retention time by LC/MS analysis

Row | SMILES | IC50 [1] [µM] | MIC [2] [µM] | Activity [3] | Activity [4] | half-life [5] [h] | Activity [6] | also measured
1 | NC(=O)CCc1cc(C(F)(F)F)cc2c(=O)nc(N3CCN(CC4CCCCC4)CC3)sc12 | 16.7 | > 9 |  |  |  |  | 
2 | N#Cc1ncc2c(=O)nc(N3CCN(CC4CCCCC4)CC3)sc2n1 | > 20 | 6.73 (≈ 2.49 µg/mL) |  |  |  |  | 
3 | C[C@H]1COC2(CCN(c3nc(=O)c4cc(C(F)(F)F)cc([N+](=O)[O-])c4s3)CC2)O1 |  |  | Active | Active |  |  | 
4 | N#Cc1cc(C(F)(F)F)cc2c(=O)nc(N3CCN(CC4CCCCC4)CC3)sc12 | 1.7 | 0.16 (≈ 0.0698 µg/mL) |  |  | 12 | Active | 
5 | O=c1nc(N2CCN(CC3CCCCC3)CC2)sc2c(Br)cc(C(F)(F)F)cc12 | 1.84 | 0.16 (≈ 0.0785 µg/mL) |  |  |  |  | Activity [7]: Active; Activity [8]: Active
6 | O=c1nc(N2CCN(CC3CCCCC3)CC2)sc2c(Cl)cc(C(F)(F)F)cc12 | 0.92 | 0.03 (≈ 0.0134 µg/mL) |  |  |  |  | Activity [7]: Active; Activity [8]: Active
7 | CNC(=O)/C=C/c1cc(C(F)(F)F)cc2c(=O)nc(N3CCN(CC4CCCCC4)CC3)sc12 | 0.39 | 20 (≈ 9.89 µg/mL) | inactive | inactive |  |  | 
8 | N#CCCc1cc(C(F)(F)F)cc2c(=O)nc(N3CCN(CC4CCCCC4)CC3)sc12 | 13.2 | > 9 |  |  |  |  | 
9 | O=c1nc(N2CCN(CC3CCCCC3)CC2)sc2c([N+](=O)[O-])cc(C(F)(F)F)cc12 [MACOZINONE] |  |  | Active | Active |  |  | 
10 | O=c1nc(N2CCN(CC3CCCCC3)CC2)sc2c(/C=C/c3ccccn3)cc(C(F)(F)F)cc12 |  | > 20 |  |  |  |  | Activity [9]: < 70%
11 | COC(=O)/C=C/c1cc(C(F)(F)F)cc2c(=O)nc(N3CCN(CC4CCCCC4)CC3)sc12 | 1.24 | > 20 | inactive | inactive | 1 | Active | Retention time [10]: 43.3 min; Activity [11]: Active; Activity [7]: Active; Activity [8]: Active
12 | COC(=O)C#Cc1cc(C(F)(F)F)cc2c(=O)nc(N3CCN(CC4CCCCC4)CC3)sc12 | 0.14 | 10 (≈ 4.94 µg/mL) | inactive | inactive | 1.2 | Active | Activity [7]: Active; Activity [8]: Active
13 | NC(=O)/C=C/c1cc(C(F)(F)F)cc2c(=O)nc(N3CCN(CC4CCCCC4)CC3)sc12 | 0.2 | 20 (≈ 9.61 µg/mL) | inactive | inactive | 10 | Active | Activity [12]: Active; Retention time [13]: 29.3 min; Activity [7]: Active; Activity [8]: Active
14 | N#C/C=C/c1cc(C(F)(F)F)cc2c(=O)nc(N3CCN(CC4CCCCC4)CC3)sc12 |  | > 20 |  |  | 0.2 | Active | Activity [9]: < 70%
15 | COC(=O)CCc1cc(C(F)(F)F)cc2c(=O)nc(N3CCN(CC4CCCCC4)CC3)sc12 | 5.4 | > 9 |  |  |  |  | 
16 | O=c1nc(N2CCN(CC3CCCCC3)CC2)sc2c(I)cc(C(F)(F)F)cc12 | 2.35 | 0.63 (≈ 0.339 µg/mL) |  |  |  |  | 
17 | CN(C)C(=O)/C=C/c1cc(C(F)(F)F)cc2c(=O)nc(N3CCN(CC4CCCCC4)CC3)sc12 | 1.25 | > 20 |  |  | > 48 | Active | 
18 | O=c1nc(N2CCN(CC3CCCCC3)CC2)sc2nc(Cl)ncc12 | > 20 | > 20 |  |  | 4 | Active | 
19 | N#Cc1ccc2c(=O)nc(N3CCN(CC4CCCCC4)CC3)sc2n1 | 7.72 | > 12 |  |  |  |  | 
